In paper PMC10925177 (bioRxiv, 2024):

Experiments:
G9a [1] = target: T1, G9a (Homo sapiens, UniProt Q96KQ7); assay: Western blot of G9a protein levels in cancer cells; assay type: cell-based
T1 sequence (Q96KQ7 1-1210): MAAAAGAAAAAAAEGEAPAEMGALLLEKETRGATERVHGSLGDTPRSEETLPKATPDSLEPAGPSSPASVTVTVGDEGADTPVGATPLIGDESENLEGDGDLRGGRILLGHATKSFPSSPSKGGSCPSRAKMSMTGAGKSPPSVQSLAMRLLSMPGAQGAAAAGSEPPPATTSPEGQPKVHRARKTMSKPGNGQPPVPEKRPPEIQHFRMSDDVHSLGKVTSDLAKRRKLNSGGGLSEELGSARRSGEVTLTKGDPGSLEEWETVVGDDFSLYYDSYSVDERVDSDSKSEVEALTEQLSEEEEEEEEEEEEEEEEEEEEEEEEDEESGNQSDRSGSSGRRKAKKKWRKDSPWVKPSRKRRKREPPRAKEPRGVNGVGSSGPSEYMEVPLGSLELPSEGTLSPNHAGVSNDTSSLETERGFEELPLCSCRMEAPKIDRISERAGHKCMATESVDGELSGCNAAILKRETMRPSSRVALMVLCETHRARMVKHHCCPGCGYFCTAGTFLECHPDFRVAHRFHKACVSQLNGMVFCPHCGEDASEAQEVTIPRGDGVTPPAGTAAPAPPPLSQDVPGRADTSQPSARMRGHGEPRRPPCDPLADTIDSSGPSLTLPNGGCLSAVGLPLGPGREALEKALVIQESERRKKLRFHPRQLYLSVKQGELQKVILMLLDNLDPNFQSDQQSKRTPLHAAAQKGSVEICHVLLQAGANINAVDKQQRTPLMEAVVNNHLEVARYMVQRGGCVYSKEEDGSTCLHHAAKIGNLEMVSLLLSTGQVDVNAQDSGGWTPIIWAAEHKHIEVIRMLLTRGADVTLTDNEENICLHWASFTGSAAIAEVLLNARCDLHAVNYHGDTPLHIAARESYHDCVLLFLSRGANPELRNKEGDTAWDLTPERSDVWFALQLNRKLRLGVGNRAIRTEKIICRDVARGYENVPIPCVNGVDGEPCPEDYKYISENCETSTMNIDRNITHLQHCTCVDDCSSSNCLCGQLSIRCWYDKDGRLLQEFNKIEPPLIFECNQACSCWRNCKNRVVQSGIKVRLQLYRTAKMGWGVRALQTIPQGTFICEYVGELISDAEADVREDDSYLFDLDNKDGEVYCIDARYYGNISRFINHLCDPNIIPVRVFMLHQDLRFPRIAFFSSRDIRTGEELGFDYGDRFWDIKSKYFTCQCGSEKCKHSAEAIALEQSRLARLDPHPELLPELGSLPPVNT
Method in brief: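 Cells (22Rv1, K562, H1299) were treated for 24 h at the indicated concentrations; 22Rv1 time courses were run at 3 μM. Cells were lysed in RIPA with protease inhibitors, and 10–30 μg of protein was resolved by SDS-PAGE and transferred to PVDF. Blots were probed overnight at 4 °C, with vinculin/β-actin as loading controls. Band intensity was normalised to DMSO, with n = 2 independent experiments (mean ± SD).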

GLP = target: T2, GLP (Homo sapiens, UniProt Q9H9B1); assay: GLP radioactive methyltransferase assay; assay type: biochemical; settings: indicated concentrations, duplicate (Figure 4C)
T2 sequence (Q9H9B1 1-1298): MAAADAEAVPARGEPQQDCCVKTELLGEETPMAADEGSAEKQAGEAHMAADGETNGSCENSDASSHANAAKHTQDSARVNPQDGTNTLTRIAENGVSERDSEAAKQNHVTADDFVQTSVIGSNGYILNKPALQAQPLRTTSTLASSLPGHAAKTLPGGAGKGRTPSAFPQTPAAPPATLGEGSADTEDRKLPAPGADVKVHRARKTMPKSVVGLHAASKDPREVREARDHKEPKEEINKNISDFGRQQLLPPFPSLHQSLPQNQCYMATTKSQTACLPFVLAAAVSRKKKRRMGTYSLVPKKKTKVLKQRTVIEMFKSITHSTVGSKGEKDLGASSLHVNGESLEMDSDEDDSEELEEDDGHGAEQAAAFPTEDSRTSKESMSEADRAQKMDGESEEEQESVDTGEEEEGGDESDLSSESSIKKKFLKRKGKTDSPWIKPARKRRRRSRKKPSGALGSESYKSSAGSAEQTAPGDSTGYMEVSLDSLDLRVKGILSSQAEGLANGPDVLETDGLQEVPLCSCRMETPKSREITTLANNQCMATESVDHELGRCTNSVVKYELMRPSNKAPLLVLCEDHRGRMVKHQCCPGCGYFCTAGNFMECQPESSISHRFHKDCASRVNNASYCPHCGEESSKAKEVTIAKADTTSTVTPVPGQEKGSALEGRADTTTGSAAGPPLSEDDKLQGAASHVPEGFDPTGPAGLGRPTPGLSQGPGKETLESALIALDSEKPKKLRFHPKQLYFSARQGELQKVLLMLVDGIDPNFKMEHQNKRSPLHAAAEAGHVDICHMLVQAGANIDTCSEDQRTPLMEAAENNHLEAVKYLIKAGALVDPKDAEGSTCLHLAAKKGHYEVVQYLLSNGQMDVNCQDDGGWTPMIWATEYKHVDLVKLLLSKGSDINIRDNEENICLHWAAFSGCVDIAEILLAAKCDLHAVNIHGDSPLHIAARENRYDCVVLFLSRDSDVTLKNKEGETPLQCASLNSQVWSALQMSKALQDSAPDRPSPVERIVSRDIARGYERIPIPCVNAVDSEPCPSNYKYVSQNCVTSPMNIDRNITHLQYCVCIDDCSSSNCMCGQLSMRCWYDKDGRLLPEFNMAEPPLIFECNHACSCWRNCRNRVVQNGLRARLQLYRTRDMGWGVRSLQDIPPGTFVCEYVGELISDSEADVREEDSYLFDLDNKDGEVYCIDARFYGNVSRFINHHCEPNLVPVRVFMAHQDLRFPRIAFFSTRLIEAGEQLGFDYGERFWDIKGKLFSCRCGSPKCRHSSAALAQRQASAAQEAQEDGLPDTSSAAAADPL
Method in brief: (§1)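 Enzyme activity was measured with a radioisotope-based MT HotSpot methyltransferase assay run by a contract laboratory. Test compounds were run at the indicated concentrations, in duplicate. Data are mean ± SD of the two duplicate experiments.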

G9a [2] = target: T1, G9a; assay: G9a radioactive methyltransferase assay; assay type: biochemical; settings: indicated concentrations, duplicate (Figure 4B)
Method in brief: as §1

For `COc1cc2c(NC3CCN(CCCC(=O)NCCCCCCCCCCCC(=O)N[C@H](C(=O)N4C[C@H](O)C[C@H]4C(=O)NCc4ccc(-c5scnc5C)cc4)C(C)(C)C)CC3)nc(N3CCC(F)(F)CC3)nc2cc1OCCCN1CCCC1` [Compound 10, (2S,4R)-1-((S)-2-(12-(4-(4-((2-(4,4-difluoropiperidin-1-yl)-6-methoxy-7-(3-(pyrrolidin-1-yl)propoxy)quinazolin-4-yl)amino)piperidin-1-yl)butanamido)dodecanamido)-3,3-dimethylbutanoyl)-4-hydroxy-N-(4-(4-methylthiazol-5-yl)benzyl)pyrrolidine-2-carboxamide], which “G9a degradation, in words” value (G9a [1]; 22Rv1 cells, 1 μM, 24 h, WB (Figure 3A)) is on record?
The value was “potently induced degradation”.

What about the “duration of G9a degradation effect” value (G9a [1]; 22Rv1 cells, 3 μM) of the same molecule?
The value was “up to 48 h”.

What about the “time at which G9a degradation was first observed” value (G9a [1]; 22Rv1 cells, 3 μM) of the same molecule?
Its value is 4 h.

And the “time to complete G9a degradation” value (G9a [1]; 22Rv1 cells, 3 μM)?
Its value is “around 24 h”.

And the “G9a degradation, in words” value (G9a [1]; H1299 cells, 3 μM, 24 h, WB)?
Its value is “degraded”.

What about the “G9a degradation, in words” value (G9a [1]; K562 cells, 3 μM, 24 h, WB) of the same molecule?
Its value is “induced G9a and GLP degradation”.

What about the DC50 (G9a [1]; read-out: half-maximal degradation concentration (DC50) for G9a, 22Rv1 cells, 24 h, WB) of the same molecule?
Its DC50 is 0.274 ± 0.002 µM.

And the “inhibition of GLP enzymatic activity” value (GLP)?
The value was “similarly inhibited”.

And the “inhibition of G9a enzymatic activity” value (G9a [2])?
The value was “similarly inhibited”.
